From ChEMBL document CHEMBL2331540, “Synthesis and SAR study of pyrrolo[3,4-b]pyridin-7(6H)-one derivatives as melanin concentrating hormone receptor 1 (MCH-R1) antagonists” (Bioorg Med Chem Lett, 2013)
≈ marks a conversion by molar mass, not a printed value.

Experiments:
[1] = target: Melanin-concentrating hormone receptor 1 (Homo sapiens, UniProt Q99705); experiment: Displacement of Eu-MCH from human MCHR1 expressed in CHO cell membranes by TRF assay
How it was run: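 Competitive binding on membranes of CHO cells expressing human MCH-R1, with Eu-labeled MCH as tracer; bound label read by time-resolved fluorometry, values given as IC50.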

[2] = Half life in rat at 10 mg/kg, po and iv; assay type: ADME, organism-based; set-up: dose 10 mg/kg, route oral; settings: in vivo
How it was run: (§1)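 Rats dosed at 10 mg/kg by both iv and po routes, n = 3; plasma pharmacokinetic parameters derived from the iv/po study.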

[3] = Metabolic stability in rat liver microsomes measured for 30 mins; assay type: ADME, Microsome; settings: read-out: Stability
How it was run: (§2)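 Test compound incubated 30 min with human or rat liver microsomes; stability given as percent remaining.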

CYP3A4 = CYP3A4 (Homo sapiens, UniProt P08684); experiment: Inhibition of CYP3A4 (unknown origin) at 10 uM relative to control; assay type: ADME
CYP3A4, sequence (P08684 whole entry): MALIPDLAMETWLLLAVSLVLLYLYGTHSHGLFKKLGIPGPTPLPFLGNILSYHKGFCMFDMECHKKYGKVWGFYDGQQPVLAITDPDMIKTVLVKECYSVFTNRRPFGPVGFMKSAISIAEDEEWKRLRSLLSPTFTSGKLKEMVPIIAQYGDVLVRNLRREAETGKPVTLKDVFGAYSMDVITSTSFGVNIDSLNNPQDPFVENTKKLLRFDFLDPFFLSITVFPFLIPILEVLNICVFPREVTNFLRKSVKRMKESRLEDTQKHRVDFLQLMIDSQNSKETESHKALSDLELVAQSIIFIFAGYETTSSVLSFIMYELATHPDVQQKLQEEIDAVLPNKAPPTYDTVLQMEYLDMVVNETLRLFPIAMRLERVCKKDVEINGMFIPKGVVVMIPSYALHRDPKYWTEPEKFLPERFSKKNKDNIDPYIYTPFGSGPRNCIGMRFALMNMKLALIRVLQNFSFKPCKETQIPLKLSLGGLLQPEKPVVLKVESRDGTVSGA

Rattus norvegicus [4] = experiment: Oral bioavailability in rat at 10 mg/kg; assay type: ADME, organism-based; settings: in vivo; how it was run: as §1
[5] = Metabolic stability in human liver microsomes measured for 30 mins; assay type: ADME, Microsome; settings: read-out: Stability; how it was run: as §2
Rattus norvegicus [6] = experiment: Volume of distribution at steady state in rat at 10 mg/kg, po and iv; assay type: ADME, organism-based; set-up: dose 10 mg/kg, route oral; settings: in vivo; how it was run: as §1
CYP2D6 = CYP2D6 (Homo sapiens, UniProt P10635); experiment: Inhibition of CYP2D6 (unknown origin) at 10 uM relative to control; assay type: ADME
CYP2D6, sequence (P10635 whole entry): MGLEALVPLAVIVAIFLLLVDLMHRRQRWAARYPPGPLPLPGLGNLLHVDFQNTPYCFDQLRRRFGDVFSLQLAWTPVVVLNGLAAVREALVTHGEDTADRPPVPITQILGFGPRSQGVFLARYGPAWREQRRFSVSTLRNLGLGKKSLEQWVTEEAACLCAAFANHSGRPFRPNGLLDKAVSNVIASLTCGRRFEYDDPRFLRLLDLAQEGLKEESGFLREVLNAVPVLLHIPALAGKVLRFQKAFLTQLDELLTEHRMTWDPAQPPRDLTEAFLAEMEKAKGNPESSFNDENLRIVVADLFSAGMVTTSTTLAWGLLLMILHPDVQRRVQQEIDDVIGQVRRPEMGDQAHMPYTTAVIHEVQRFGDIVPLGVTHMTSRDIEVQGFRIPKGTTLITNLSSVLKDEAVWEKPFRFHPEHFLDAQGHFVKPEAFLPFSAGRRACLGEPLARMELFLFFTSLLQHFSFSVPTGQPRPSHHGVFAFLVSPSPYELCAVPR

[7] = Aqueous solubility of the compound; assay type: physicochemical; settings: buffer
[8] = Permeability of the compound by PAMPA; assay type: ADME; settings: read-out: permeability
Rattus norvegicus [9] = experiment: AUC in rat at 10 mg/kg, po; assay type: ADME, organism-based, Plasma; set-up: dose 10 mg/kg, route oral; settings: in vivo; how it was run: as §1

Melanin-concentrating hormone receptor 1, sequence (Q99705 whole entry): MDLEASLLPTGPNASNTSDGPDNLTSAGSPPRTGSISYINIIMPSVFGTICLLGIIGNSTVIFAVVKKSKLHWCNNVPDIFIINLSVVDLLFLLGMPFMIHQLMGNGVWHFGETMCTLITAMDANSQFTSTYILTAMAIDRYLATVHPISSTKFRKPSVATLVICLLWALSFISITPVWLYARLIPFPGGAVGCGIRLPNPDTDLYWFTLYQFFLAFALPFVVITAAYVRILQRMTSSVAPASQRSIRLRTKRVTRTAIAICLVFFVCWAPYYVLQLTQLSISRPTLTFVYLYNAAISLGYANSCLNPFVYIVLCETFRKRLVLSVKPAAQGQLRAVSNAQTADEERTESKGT

| Structure (SMILES) | IC50 [1] | further results |
| --- | --- | --- |
| COc1cc(N2Cc3ccc(-c4ccccc4Cl)nc3C2=O)ccc1OCCN1CCCC1 | 510 nM |  |
| COc1cc(N2Cc3ccc(Cc4ccc(Cl)cc4)nc3C2=O)ccc1OCCN1CCCC1 | 120 nM |  |
| CCc1ccccc1-c1ccc2c(n1)C(=O)N(c1ccc(OCCN3CCCC3)c(OC)c1)C2 | 2000 nM |  |
| COc1cc(N2Cc3ccc(-c4ccc(C)c(C)c4)nc3C2=O)ccc1OCCN1CCCC1 | 180 nM |  |
| COc1cc(N2Cc3ccc(-c4cc(C)ccc4C)nc3C2=O)ccc1OCCN1CCCC1 | 300 nM |  |
| COc1cc(N2Cc3ccc(Sc4ccc(F)c(F)c4)nc3C2=O)ccc1OCCN1CCCC1 | 50 nM |  |
| COc1cc(N2Cc3ccc(Cc4ccc(C)cc4)nc3C2=O)ccc1OCCN1CCCC1 | 160 nM |  |
| COc1cc(N2Cc3ccc(-c4ccc(Cl)cc4)nc3C2=O)ccc1OCCN1CCCC1 | 440 nM |  |
| COc1cc(N2Cc3ccc(-c4ccc(C(C)C)cc4)nc3C2=O)ccc1OCCN1CCCC1 | 90 nM |  |
| COc1cc(N2Cc3ccc(Sc4ccc(F)cc4)nc3C2=O)ccc1OCCN1CCCC1 | 30 nM | half-life [2]: 3.4 h; remaining at 0.5 h [3]: 79%; inhibition at 10 µM (CYP3A4): < 10%; F (Rattus norvegicus [4]): 92%; remaining at 0.5 h [5]: 97%; Vdss (Rattus norvegicus [6]): 8.3 L/kg; inhibition at 10 µM (CYP2D6): < 10%; solubility [7]: 104 µg/mL (≈ 217 µM); Papp [8]: 1.9 ×10⁻⁶ cm/s; AUC (Rattus norvegicus [9]): 5700 ng·h/mL |
| COc1cc(N2Cc3ccc(Cc4cccc(F)c4)nc3C2=O)ccc1OCCN1CCCC1 | 410 nM |  |
| COc1cc(N2Cc3ccc(-c4ccc(F)cc4)nc3C2=O)ccc1OCCN1CCCC1 | 3100 nM |  |
| COc1cccc(-c2ccc3c(n2)C(=O)N(c2ccc(OCCN4CCCC4)c(OC)c2)C3)c1 | 2010 nM |  |
| COc1cc(N2Cc3ccc(Cc4ccc(F)cc4)nc3C2=O)ccc1OCCN1CCCC1 | 80 nM |  |
| COc1cc(N2Cc3ccc(Sc4ccc(F)cc4Cl)nc3C2=O)ccc1OCCN1CCCC1 | 80 nM |  |
| CCc1ccc(-c2ccc3c(n2)C(=O)N(c2ccc(OCCN4CCCC4)c(OC)c2)C3)cc1 | 50 nM |  |
| COc1cc(N2Cc3ccc(Cc4ccc(C(C)(C)C)cc4)nc3C2=O)ccc1OCCN1CCCC1 | 1910 nM |  |
| COc1cc(N2Cc3ccc(Cc4ccccc4C)nc3C2=O)ccc1OCCN1CCCC1 | 720 nM |  |
| COc1cc(N2Cc3ccc(Sc4ccc(F)cc4F)nc3C2=O)ccc1OCCN1CCCC1 | 60 nM |  |
| COc1cc(N2Cc3ccc(-c4ccccc4OC)nc3C2=O)ccc1OCCN1CCCC1 | 7110 nM |  |

| Structure (SMILES) | IC50 [1] | further results |
| --- | --- | --- |
| COc1cc(N2Cc3ccc(-c4cccc(C)c4C)nc3C2=O)ccc1OCCN1CCCC1 | 190 nM |  |
| COc1cc(N2Cc3ccc(Sc4ccc(C)cc4)nc3C2=O)ccc1OCCN1CCCC1 | 60 nM |  |
| COc1cc(N2Cc3ccc(-c4ccccc4)nc3C2=O)ccc1OCCN1CCCC1 | 10000 nM |  |
| COc1cc(N2Cc3ccc(-c4cccc(Cl)c4)nc3C2=O)ccc1OCCN1CCCC1 | 5650 nM |  |
| C=Cc1ccc(-c2ccc3c(n2)C(=O)N(c2ccc(OCCN4CCCC4)c(OC)c2)C3)cc1 | 130 nM |  |
| COc1cc(N2Cc3ccc(-c4ccccc4C)nc3C2=O)ccc1OCCN1CCCC1 | 1040 nM |  |
| COc1cc(N2Cc3ccc(Cc4ccccc4)nc3C2=O)ccc1OCCN1CCCC1 | 70 nM |  |
| COc1cc(N2Cc3ccc(-c4ccc(C(C)(C)C)cc4)nc3C2=O)ccc1OCCN1CCCC1 | 320 nM |  |
| COc1ccc(-c2ccc3c(n2)C(=O)N(c2ccc(OCCN4CCCC4)c(OC)c2)C3)cc1 | 340 nM |  |
| CCCc1ccc(-c2ccc3c(n2)C(=O)N(c2ccc(OCCN4CCCC4)c(OC)c2)C3)cc1 | 210 nM |  |
| COc1cc(N2Cc3ccc(Sc4ccc(Cl)cc4)nc3C2=O)ccc1OCCN1CCCC1 | 40 nM |  |
| CCCCc1ccc(-c2ccc3c(n2)C(=O)N(c2ccc(OCCN4CCCC4)c(OC)c2)C3)cc1 | 2780 nM |  |
| COc1cc(N2Cc3ccc(Sc4ccc(F)c(Cl)c4)nc3C2=O)ccc1OCCN1CCCC1 | 50 nM |  |
| COc1cc(N2Cc3ccc(Sc4ccccc4)nc3C2=O)ccc1OCCN1CCCC1 | 20 nM | half-life [2]: 2.8 h; F (Rattus norvegicus [4]): 35%; Vdss (Rattus norvegicus [6]): 22.7 L/kg; AUC (Rattus norvegicus [9]): 320 ng·h/mL |
| COc1cc(N2Cc3ccc(-c4ccc(C)cc4)nc3C2=O)ccc1OCCN1CCCC1 | 80 nM |  |
| COc1cc(N2Cc3ccc(-c4ccc(C(F)(F)F)cc4)nc3C2=O)ccc1OCCN1CCCC1 | 540 nM |  |
| COc1cc(N2Cc3ccc(-c4ccccc4F)nc3C2=O)ccc1OCCN1CCCC1 | 4130 nM |  |
| COc1ccc(Sc2ccc3c(n2)C(=O)N(c2ccc(OCCN4CCCC4)c(OC)c2)C3)cc1 | 100 nM |  |
| COc1cc(N2Cc3ccc(-c4ccc(C#N)cc4)nc3C2=O)ccc1OCCN1CCCC1 | 10000 nM |  |
